From ChEMBL document CHEMBL1124793, “Comparative reactivity of 1-carba-1-dethiacephalosporins with cephalosporins” (J Med Chem, 1990)
In brackets after ≈: the same amount, converted by molar mass.

Experiments:
[1] = Pseudo-first-order rate constant at pH 10 and 35 degrees Centigrade; assay type: ADME
Outline: (§1)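 Parent β-lactam loss followed by HPLC, starting at 3.9 × 10^-4–1 × 10^-3 M, at 35 °C and μ = 0.5. pH was held at 10 by a pH-stat adding NaOH. Pseudo-first-order rate constants were derived, with half-lives from these rates. Some runs were done at pH 11, and the constant was taken as 1/10 of the observed value, assuming proportionality to [OH].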

[2] = Half-life is evaluated; assay type: ADME; outline: as §1
Enterobacter cloacae = assay: In vitro inhibitory activity against Enterobacter cloacae EB5; assay type: functional
Outline: (§2)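 Agar dilution: compounds were diluted in 0.1 M phosphate buffer, pH 7.0, and mixed at 50 °C into Mueller–Hinton agar with 1% Bacto-Supplement C. Fresh overnight cultures were diluted to about 1 × 10^4 cells/μL and spotted at 1 μL. Plates were incubated overnight at 35 °C in ambient air. MIC (μg/mL) was the lowest concentration preventing visible growth.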

Escherichia coli [3] = assay: In vitro inhibitory activity against Escherichia coli EC14; assay type: functional; outline: as §2
Haemophilus influenzae = assay: In vitro inhibitory activity against Haemophilus influenza C.L; assay type: functional; outline: as §2
Klebsiella pneumoniae = assay: In vitro inhibitory activity against Klebsiella X26; assay type: functional; outline: as §2
Pseudomonas aeruginosa [4] = assay: In vitro inhibitory activity against Pseudomonas aeruginosa X258; assay type: functional; outline: as §2
Providencia rettgeri = assay: In vitro inhibitory activity against Proteus rettgeri C24; assay type: functional; outline: as §2
Staphylococcus aureus = assay: In vitro inhibitory activity against Staphylococcus aureus X1.1; assay type: functional; outline: as §2
Streptococcus pyogenes = assay: In vitro inhibitory activity against Streptococcus pyogenes Park; assay type: functional; outline: as §2
Escherichia coli [5] = assay: Inhibitory activity against Escherichia coli EC14; assay type: functional; outline: as §2
[6] = Pseudo-first-order rate constant at pH 10, micro=0.5, 35 degrees Centigrade; assay type: ADME; outline: as §1
Pseudomonas aeruginosa [7] = assay: In vitro in vitro inhibitory activity against Pseudomonas aeruginosa X258; assay type: functional; outline: as §2

| SMILES | K [1] [h⁻¹] | half-life [2] [h] | MIC (Enterobacter cloacae) [µg/mL] | MIC (Escherichia coli [3]) [µg/mL] | MIC (Haemophilus influenzae) [µg/mL] | MIC (Klebsiella pneumoniae) [µg/mL] | MIC (Pseudomonas aeruginosa [4]) [µg/mL] | MIC (Providencia rettgeri) [µg/mL] | MIC (Staphylococcus aureus) [µg/mL] | MIC (Streptococcus pyogenes) [µg/mL] | MIC (Escherichia coli [5]) [µg/mL] | K [6] [h⁻¹] | MIC (Pseudomonas aeruginosa [7]) [µg/mL] |
| --- | --- | --- | --- | --- | --- | --- | --- | --- | --- | --- | --- | --- | --- |
| O=C(Cc1cccs1)N[C@@H]1C(=O)N2C(C(=O)O)=C(C(=O)O)CC[C@H]12 | 0.0105 | 66 | – | – | – | – | – | – | – | – | – | – | – |
| CC1=C(C(=O)O)N2C(=O)[C@@H](NC(=O)COc3ccccc3)[C@H]2SC1 | 0.0793 | 8.74 | 128 (≈ 367 µM) | 128 (≈ 367 µM) | 16 (≈ 45.9 µM) | 64 (≈ 184 µM) | 128 (≈ 367 µM) | 128 (≈ 367 µM) | 4 (≈ 11.5 µM) | 1 (≈ 2.87 µM) | – | – | – |
| O=C(COc1ccccc1)N[C@@H]1C(=O)N2C(C(=O)O)=C(Cl)CS[C@H]12 | 0.895 | 0.774 | 128 (≈ 347 µM) | 64 (≈ 174 µM) | 2 (≈ 5.42 µM) | 8 (≈ 21.7 µM) | 128 (≈ 347 µM) | 128 (≈ 347 µM) | 0.25 (≈ 0.678 µM) | 0.25 (≈ 0.678 µM) | – | – | – |
| N[C@@H](C(=O)N[C@@H]1C(=O)N2C(C(=O)O)=C(Cl)CS[C@H]12)c1ccccc1 [CEFACLOR ANHYDROUS] | 0.944 | 0.734 | 32 (≈ 87 µM) | 0.25 (≈ 0.68 µM) | 1 (≈ 2.72 µM) | 0.25 (≈ 0.68 µM) | 128 (≈ 348 µM) | 128 (≈ 348 µM) | 1 (≈ 2.72 µM) | 0.5 (≈ 1.36 µM) | – | – | – |
| CS(=O)(=O)OC1=C(C(=O)O)N2C(=O)[C@@H](NC(=O)COc3ccccc3)[C@H]2SC1 | 1.91 | 0.363 | 128 (≈ 299 µM) | – | 4 (≈ 9.34 µM) | 8 (≈ 18.7 µM) | 128 (≈ 299 µM) | 128 (≈ 299 µM) | 0.125 (≈ 0.292 µM) | 0.015 (≈ 0.035 µM) | 64 (≈ 149 µM) | – | – |
| CO/N=C(\C(=O)N[C@@H]1C(=O)N2C(C(=O)[O-])=C(C[n+]3ccccc3)CC[C@H]12)c1csc(N)n1 | 0.0628 | 11 | 0.06 (≈ 0.131 µM) | 0.03 (≈ 0.0657 µM) | 0.5 (≈ 1.1 µM) | 0.03 (≈ 0.0657 µM) | 2 (≈ 4.38 µM) | 0.06 (≈ 0.131 µM) | 4 (≈ 8.76 µM) | 0.015 (≈ 0.0329 µM) | – | – | – |
| COCC1=C(C(=O)O)N2C(=O)[C@@H](NC(=O)COc3ccccc3)[C@H]2CC1 | – | 46.5 | 128 (≈ 355 µM) | 32 (≈ 88.8 µM) | 8 (≈ 22.2 µM) | 8 (≈ 22.2 µM) | 128 (≈ 355 µM) | 128 (≈ 355 µM) | 0.5 (≈ 1.39 µM) | 0.25 (≈ 0.694 µM) | – | 0.0149 | – |
| N[C@@H](C(=O)N[C@@H]1C(=O)N2C(C(=O)O)=C(Cl)CC[C@H]12)c1ccccc1 [LORACARBEF ANHYDROUS] | 0.0324 | 21.4 | 4 (≈ 11.4 µM) | 0.25 (≈ 0.715 µM) | 0.5 (≈ 1.43 µM) | 0.25 (≈ 0.715 µM) | 128 (≈ 366 µM) | 128 (≈ 366 µM) | 2 (≈ 5.72 µM) | 1 (≈ 2.86 µM) | – | – | – |
| CC1=C(C(=O)O)N2C(=O)[C@@H](NC(=O)COc3ccccc3)[C@H]2CC1 | – | 433 | 128 (≈ 387 µM) | 128 (≈ 387 µM) | 32 (≈ 96.9 µM) | 32 (≈ 96.9 µM) | 128 (≈ 387 µM) | 128 (≈ 387 µM) | 4 (≈ 12.1 µM) | 1 (≈ 3.03 µM) | – | 0.0016 | – |
| COC(=O)C1=C(C(=O)O)N2C(=O)[C@@H](NC(=O)Cc3cccs3)[C@H]2SC1 | 6.27 | 0.111 | 128 (≈ 335 µM) | 2 (≈ 5.23 µM) | 2 (≈ 5.23 µM) | 2 (≈ 5.23 µM) | – | 128 (≈ 335 µM) | 0.5 (≈ 1.31 µM) | 0.03 (≈ 0.0784 µM) | – | – | 128 (≈ 335 µM) |
| CO/N=C(\C(=O)N[C@@H]1C(=O)N2C(C(=O)O)=CCS[C@H]12)c1csc(N)n1 [CEFTIZOXIME] | 0.114 | 6.08 | 0.06 (≈ 0.156 µM) | 0.015 (≈ 0.0391 µM) | 0.015 (≈ 0.0391 µM) | 0.008 (≈ 0.0209 µM) | 32 (≈ 83.5 µM) | 0.008 (≈ 0.0209 µM) | 4 (≈ 10.4 µM) | 0.015 (≈ 0.0391 µM) | – | – | – |
| CO/N=C(\C(=O)N[C@@H]1C(=O)N2C(C(=O)O)=CCC[C@H]12)c1csc(N)n1 | 0.00565 | 123 | 0.06 (≈ 0.164 µM) | 0.008 (≈ 0.0219 µM) | 0.008 (≈ 0.0219 µM) | 0.008 (≈ 0.0219 µM) | 32 (≈ 87.6 µM) | 0.008 (≈ 0.0219 µM) | 16 (≈ 43.8 µM) | 0.015 (≈ 0.0411 µM) | – | – | – |
| O=C(Cc1cccs1)N[C@@H]1C(=O)N2C(C(=O)O)=C(C(=O)O)CS[C@H]12 | 0.34 | 2.04 | – | – | – | – | – | – | – | – | – | – | – |
| CS(=O)(=O)OC1=C(C(=O)O)N2C(=O)[C@@H](NC(=O)COc3ccccc3)[C@H]2CC1 | 0.089 | 7.79 | 128 (≈ 312 µM) | 32 (≈ 78 µM) | 8 (≈ 19.5 µM) | 8 (≈ 19.5 µM) | 128 (≈ 312 µM) | 128 (≈ 312 µM) | 0.5 (≈ 1.22 µM) | 0.5 (≈ 1.22 µM) | – | – | – |
| COC(=O)C1=C(C(=O)O)N2C(=O)[C@@H](NC(=O)Cc3cccs3)[C@H]2CC1 | – | 0.867 | 128 (≈ 351 µM) | 1 (≈ 2.74 µM) | 1 (≈ 2.74 µM) | 0.25 (≈ 0.686 µM) | 128 (≈ 351 µM) | 8 (≈ 22 µM) | 0.25 (≈ 0.686 µM) | – | – | 0.799 | – |
| COCC1=C(C(=O)O)N2C(=O)[C@@H](NC(=O)COc3ccccc3)[C@H]2SC1 | 0.368 | 1.88 | 128 (≈ 338 µM) | 128 (≈ 338 µM) | 2 (≈ 5.29 µM) | 32 (≈ 84.6 µM) | 128 (≈ 338 µM) | 128 (≈ 338 µM) | 0.25 (≈ 0.661 µM) | 0.12 (≈ 0.317 µM) | – | – | – |
| CO/N=C(\C(=O)N[C@@H]1C(=O)N2C(C(=O)[O-])=C(C[n+]3ccccc3)CS[C@H]12)c1csc(N)n1 | 1.85 | 0.375 | 0.06 (≈ 0.126 µM) | 0.03 (≈ 0.0632 µM) | 0.06 (≈ 0.126 µM) | 0.03 (≈ 0.0632 µM) | 2 (≈ 4.21 µM) | 0.03 (≈ 0.0632 µM) | 1 (≈ 2.11 µM) | 0.03 (≈ 0.0632 µM) | – | – | – |
| O=C(COc1ccccc1)N[C@@H]1C(=O)N2C(C(=O)O)=C(Cl)CC[C@H]12 | – | 15.8 | 128 (≈ 365 µM) | 8 (≈ 22.8 µM) | 4 (≈ 11.4 µM) | 8 (≈ 22.8 µM) | 128 (≈ 365 µM) | 128 (≈ 365 µM) | 1 (≈ 2.85 µM) | 0.25 (≈ 0.713 µM) | – | 0.0438 | – |
